CHOP UPR activ = activators of apoptotic CHOP UPR arm, primary screen, cell-based, CHO-CHOP luciferase reporter, luminescence, uHTS | actives 0.34% (n = 330,000) | activation, % at 10 µM | UPR activation; percent of tunicamycin response over DMSO baseline;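 active = at 10 µM dose, activation of 40% or more, normalized to positive control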
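Evaluation: % reporter activation, DMSO baseline versus tunicamycin full activation; System: CHO-CHOP luciferase reporter cell line; Input: 500 cells/well; Incubation: 6 h compound treatment, 37 °C; Measured by: Steady-Glo luciferase luminescence; Dosing: one dose, 10 µM in 0.5% DMSO; Buffer or medium: F12 medium, 10% FBS; Benchmarks: positive tunicamycin 10 µg/mL, negative DMSO alone.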
UPR XBP1 act = activators of adaptive XBP1 UPR arm, primary screen, cell-based, CHO-XBP1 luciferase reporter, luminescence, uHTS; IRE1-XBP1 UPR activation; percent of tunicamycin response, DMSO as zero; activation, % at 20 µM; actives 0.33% (n = 330,000); AID 463104, 2010;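 active = versus positive control, 20 µM dose yields 30% or more activation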
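Material: CHO-XBP1 cells stably carrying IRE1-XBP1-driven luciferase reporter / Amount: 1000 cells per well / Compound: 20 µM, 1% DMSO / Times: 6 h treatment, 37 °C / Detection: luciferase luminescence / Measure: % activation of reporter signal versus tunicamycin and DMSO controls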
MC4R antagonist = MC4R antagonists of cAMP signaling, primary screen, cell-based, TR-FRET, antagonist arm of biased-ligand search | Melanocortin receptor 4 (Homo sapiens), P32245 | MC4R-expressing cells, MTII-stimulated cAMP, LANCE TR-FRET | inhibition, % at 6.5 µM | actives 0.48% (n = 360,000);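 active = inhibition above its plate's cutoff, the mean of tested wells on that plate plus 3 SD, cut at about 29% in these data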
Target sequence (P32245 whole entry, looked up): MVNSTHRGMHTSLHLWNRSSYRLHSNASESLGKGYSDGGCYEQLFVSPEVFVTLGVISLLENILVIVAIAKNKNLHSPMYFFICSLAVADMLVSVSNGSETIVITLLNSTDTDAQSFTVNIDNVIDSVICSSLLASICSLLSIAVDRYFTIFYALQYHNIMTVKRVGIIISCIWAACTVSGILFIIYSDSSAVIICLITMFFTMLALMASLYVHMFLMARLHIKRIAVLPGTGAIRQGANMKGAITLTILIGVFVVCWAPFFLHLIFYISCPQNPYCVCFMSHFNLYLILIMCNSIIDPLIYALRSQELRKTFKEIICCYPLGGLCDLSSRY
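Material: human MC4R-expressing U2OS cells. Probe or stimulus: Melanotan II challenge. Dosing: 6.5 µM single dose. Times: 30-min compound, 1-h challenge, 1-h detection, room temperature. Technique: TR-FRET with Eu-cAMP and labeled anti-cAMP, 671 nm. Replication: singlicate.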
MC4R barr agon = MC4R agonists recruiting beta-arrestin, primary screen, cell-based, luminescence, agonist arm of biased-ligand search | actives 0.98% (n = 360,000) | U2OS MC4R beta-arrestin complementation; percent of melanotan II response, DMSO zero | Melanocortin receptor 4 (Homo sapiens), P32245 | activation, % at 8.9 µM;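 active = activation above a per-plate cutoff, the mean activation of sample wells on that plate plus 3 SD, cut at about 8% in these data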
A1 inh = caspase 3/7 activation in MEF A1-2A-BIM cells, primary screen, A1 inhibitor project, cell-based, luminescence, HTS. Caspase-Glo 3/7 luminescence, 3 h; percent of clofoctol response, vehicle zero. caspase activation, % (concentration not given with the values). actives 0.066% (n = 330,000);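 active = over half of replicate activation scores above 10%, or exactly half above 10 with the replicate mean above 10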
U2OS cAMP counter = nonselective cAMP signaling inhibitors, parental cells, counter-screen for MC4R biased antagonist project, cell-based, TR-FRET, U2OS, forskolin, triplicate | shares compounds with MC4R antagonist | LANCE TR-FRET | inhibition, % at 6.5 µM | actives 26% (n = 1,600) | AID 602193, 2012;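 active = mean inhibition over triplicates above the low-control well mean plus 3 SD, set per campaign, cut at about 13% in these data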;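 note: signal is single emission at 671 nm which falls as cellular cAMP rises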
MC4R antag conf = MC4R cAMP antagonists, retest, confirmation, cell-based, TR-FRET; shares compounds with MC4R antagonist; MC4R-expressing cells, MTII-stimulated cAMP; inhibition, % at 6.5 µM; actives 27% (n = 1,600); in the data active = inhibition above about 29%
A number is an active result; n = inactive; u = inconclusive; x = not tested or not shown; ! = a repeat was not active. The list is not random: actives were taken first. Their share in the collection is about 2%.

SMILES | CHOP UPR activ | UPR XBP1 act | MC4R antagonist | MC4R barr agon | A1 inh | U2OS cAMP counter | MC4R antag conf
Cc1sc2nc(CN3CCC(C)CC3)nc(Cl)c2c1C | n | n | x | x | n | x | x
Cc1ccc(-c2nn(-c3ccccc3)cc2C(=O)Nc2ccc(C(=O)O)cc2)cc1 | n | n | 33 | n | n | n | n
Cc1ccc(S(=O)(=O)N(C)C)cc1NC(=O)Cn1c(CN2CCOCC2)nc2ccccc2c1=O | n | n | 36 | n | n | n | n
CCOc1ccccc1N1CC(C(=O)Nc2cc(S(=O)(=O)N3CCOCC3)ccc2OC(C)C)CC1=O (centres undefined) | x | x | n | n | x | x | x
CC(=O)c1ccc(-n2c(CCC(=O)O)ccc2-c2ccc(C)cc2)cc1 | n | n | 30 | n | n | n | n
COc1cc(OC)c(OC)cc1CNC(=O)CCN1C(=O)c2cccc([N+](=O)[O-])c2C1=O | n | n | 31.6 | n | n | n | n
N#Cc1cccc(NC(=O)c2cc(C3CCCCN3S(=O)(=O)c3ccccc3)on2)c1 (centres undefined) | x | x | n | n | x | x | x
Cn1ccsc1=NC(=O)c1ccc(S(C)(=O)=O)c([N+](=O)[O-])c1 | n | n | 33 | n | n | n | 31
CC(CC(c1ccccc1)N1CCc2ccccc2C1)=NO (centres undefined) | x | x | n | n | x | x | x
CCCn1c(=O)c(C(=O)NNC(=O)c2ccccc2Cl)c(O)c2ccccc21 | n | n | n | n | n | x | x
Cc1c(N=Cc2ccco2)c(=O)n(-c2ccccc2)n1C | n | n | n | n | n | x | x
CN(C)Cc1csc(NC(=O)Nc2ccccc2C(C)(C)C)n1 | x | x | n | n | x | x | x
C=C(C)C1CC=C(C)/C(=N/NC(=O)COc2ccc(C)cc2)C1 (centres undefined) | n | n | n | n | n | x | x
CS(=O)(=O)N1CCN(c2ccccc2NC(=S)NC(=O)c2cccs2)CC1 | n | n | 29.5 | n | n | n | n
O=C1c2ccccc2C(=O)N1SC1CCCCC1 | n | n | 29.2 | n | u | n | n
CCS(=O)(=O)N1Cc2ccccc2CC1C(=O)N(C)Cc1ccc(OC)c(F)c1 (centres undefined) | n | n | 34 | n | n | n | n
Cc1[nH]c(C)c(C(=O)/C=C/c2ccc([N+](=O)[O-])cc2)c1C | n | n | 31 | n | n | n | 31
COCCNc1nc(Oc2ccc(NC(C)=O)cc2)c2sc(-c3ccccc3)cc2n1 | x | x | 46.6 | n | x | n | n
Cc1cc(Br)ccc1NC(=O)CNC(=O)Cn1ncc(Cl)c(Cl)c1=O | n | n | 47 | n | n | 29 | 53
Cc1coc2cc3oc(=O)c(CC(=O)N(C)CC(=O)O)c(C)c3cc12 | n | n | 29 | n | n | 19 | n
Cc1cc2oc(C(=O)N(Cc3ccccc3)C3CCS(=O)(=O)C3)cc(=O)c2cc1Cl (centres undefined) | n | n | 30.0 | n | n | n | n
COC(=O)c1ccc(CNC(=O)COC(=O)CNS(=O)(=O)c2ccc(C)cc2)cc1 | x | x | n | n | x | x | x
CCc1ccc(NC(=O)C(=O)NCCN2CCN(S(=O)(=O)c3ccccc3)CC2)cc1 | n | n | 32 | n | n | n | n
CCc1ccccc1NC(=O)CCC(=O)N1CCN(C(C)=O)CC1 | x | x | n | n | x | x | x
CCOC(=O)Cn1nc(-c2ccccc2)c(-c2ccccc2)nc1=O | n | n | n | n | n | x | x
SMILES | CHOP UPR activ | UPR XBP1 act | MC4R antagonist | MC4R barr agon | A1 inh | U2OS cAMP counter | MC4R antag conf
CC(C)CNC(=O)COC(=O)CNC(=O)c1cc(Cl)cc([N+](=O)[O-])c1 | n | n | 32.9 | n | n | 17.2 | 32.1
Cc1cncc(NCc2cccc(Cl)c2)n1 | x | x | n | n | x | x | x
Cc1sc2ncnc(Sc3ccccc3C(=O)O)c2c1C | n | n | 97 | n | n | 50 | 87
Nc1c(C(=O)Nc2ccccc2F)sc2nc(Cc3ccccc3)cc(C(F)(F)F)c12 | n | n | 111 | n | n | n | n
COc1ccccc1-c1cnc(C(O)c2ccc(CN3CCCCC3)cc2)[nH]1 (centres undefined) | x | x | n | n | x | x | x
COc1ccccc1NCC(=O)N/N=C/C=C/c1ccccc1 | n | n | n | n | n | x | x
O=C1C(Cl)=C(NCCc2ccccc2)C(=O)c2ccccc21 | x | x | 42 | n | x | n | n
CCOc1ccc(C(=O)CCC(=O)NCC(=O)OCc2ccccc2)cc1OCC | n | n | 32 | n | n | n | n
COc1ccc2c(C=Nc3c(C)n(C)n(-c4ccccc4)c3=O)c(O)n(Cc3ccco3)c(=O)c2c1 | n | n | 37! | n | n | n | n
O=S1(=O)CCN(C2CC2)CC1 | x | x | n | n | x | x | x
CC(=O)Nc1ccc2nc(NC(=O)C(Cl)(Cl)Cl)sc2c1 | n | n | 29 | n | n | n | n
COc1ccc(Oc2c(Cl)cnn(-c3ccc(C)cc3)c2=O)cc1 | n | n | 59 | n | n | 36 | 82
Cc1ccc(Cl)cc1-c1cc(C(=O)NCc2cc(C(F)(F)F)cc(C(F)(F)F)c2)[nH]n1 | x | x | n | n | x | x | x
CCCn1c(=S)[nH]c2cc(C(=O)NCc3ccccc3OC)ccc2c1=O | x | x | n | n | x | x | x
CCCCC1CCC(c2ccc(C(N)=O)cc2)CC1 (centres undefined) | n | n | n | n | n | x | x
O=C(Nc1ccc(F)cc1)c1nn(-c2ccccc2)c(=O)cc1Cl | x | x | 31 | n | x | 30 | 38
Cc1ccccc1C(=O)N1CCC(C(=O)Nc2ccc(S(=O)(=O)N3C(C)CCCC3C)cc2)CC1 (centres undefined) | x | x | n | n | x | x | x
Cc1ccc(S(=O)(=O)NC(=O)C2(C)CCN2C(=O)c2ccccc2CCc2ccccc2)nc1 (centres undefined) | x | x | n | n | x | x | x

High-throughput results as filed in PubChem BioAssay.
